Test results as given in ChEMBL document CHEMBL1142436, “Design and synthesis of 4-substituted indolo[3,2-e][1,2,3]triazolo[1,5-a]pyrimidine derivatives with antitumor activity” (2008).

Tests used:
Assay type in all cases: functional
CCRF-CEM = experiment: Growth inhibition of human CCRF-CEM cells after 48 hrs
Procedure, shortened: (§1)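 NCI ~60-line screen. Cells were grown in RPMI 1640 with 5% FBS and 2 mM L-glutamine and plated at 5000–40000 cells/well. After a 24 h preincubation, five drug concentrations from DMSO stocks were added for 48 h at 37 °C. Cells were TCA-fixed, stained with SRB and read at 515 nm. GI50 was taken from time-zero and control absorbances and reported as pGI50.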

HL-60 = experiment: Growth inhibition of human HL60 cells after 48 hrs; conditions: HL-60, 48 h; procedure, shortened: as §1
K562 = experiment: Growth inhibition of human K562 cells after 48 hrs; conditions: K562, 48 h; procedure, shortened: as §1
MOLT-4 = experiment: Growth inhibition of human MOLT4 cells after 48 hrs; conditions: MOLT-4, 48 h; procedure, shortened: as §1
[1] = Growth inhibition of human HS578T cells after 48 hrs; conditions: Hs-578T; procedure, shortened: as §1
MDA-MB-435 = experiment: Growth inhibition of human MDA-MB435 cells after 48 hrs; conditions: MDA-MB-435, 48 h; procedure, shortened: as §1
BT-549 = experiment: Growth inhibition of human BT549 cells after 48 hrs; conditions: BT-549, 48 h; procedure, shortened: as §1
T47D = experiment: Growth inhibition of human T47D cells after 48 hrs
Procedure, shortened: (§2)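 NCI 60-line screen: cells in RPMI 1640 with 5% FBS and 2 mM L-glutamine, plated at 5000–40000 cells/well, grown 24 h (37 °C, 5% CO₂), then exposed to five 10-fold or ½-log dilutions (DMSO stock) for 48 h. Fixed with TCA (final 10% for adherent cells, 16% for suspension cells), then SRB stained with absorbance at 515 nm. GI50 from percentage growth relative to time-zero and control wells.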

RPMI-8226 = experiment: Growth inhibition of human RPMI8226 cells after 48 hrs; conditions: RPMI-8226, 48 h; procedure, shortened: as §1
SR = experiment: Growth inhibition of human SR cells after 48 hrs; procedure, shortened: as §2
A549 = experiment: Growth inhibition of human A549 cells after 48 hrs; conditions: A549, 48 h; procedure, shortened: as §1
EKVX = experiment: Growth inhibition of human EKVX cells after 48 hrs; procedure, shortened: as §1
HOP-62 = experiment: Growth inhibition of human HOP62 cells after 48 hrs; conditions: HOP-62, 48 h; procedure, shortened: as §1
HOP-92 = experiment: Growth inhibition of human HOP92 cells after 48 hrs; conditions: HOP-92, 48 h; procedure, shortened: as §1
NCI-H226 = experiment: Growth inhibition of human NCI-H226 cells after 48 hrs; conditions: NCI-H226, 48 h; procedure, shortened: as §1
NCI-H23 = experiment: Growth inhibition of human NCI-H23 cells after 48 hrs; conditions: Homo sapiens, NCI-H23, 48 h; procedure, shortened: as §1
NCI-H322M = experiment: Growth inhibition of human NCI-H322M cells after 48 hrs; procedure, shortened: as §1
NCI-H460 [2] = experiment: Growth inhibition of human NCI-H460 cells after 48 hrs; conditions: NCI-H460, 48 h; procedure, shortened: as §1
NCI-H522 = experiment: Growth inhibition of human NCI-H522 cells after 48 hrs; conditions: NCI-H522, 48 h; procedure, shortened: as §1
COLO 205 = experiment: Growth inhibition of human COLO205 cells after 48 hrs; conditions: COLO 205, 48 h; procedure, shortened: as §1
HCC 2998 = experiment: Growth inhibition of human HCC2998 cells after 48 hrs; conditions: HCC 2998, 48 h; procedure, shortened: as §1
HCT-116 = experiment: Growth inhibition of human HCT116 cells after 48 hrs; conditions: HCT-116, 48 h; procedure, shortened: as §1
HCT-15 = experiment: Growth inhibition of human HCT15 cells after 48 hrs; conditions: HCT-15, 48 h; procedure, shortened: as §1
HT-29 = experiment: Growth inhibition of human HT29 cells after 48 hrs; conditions: HT-29, 48 h; procedure, shortened: as §1
KM12 = experiment: Growth inhibition of human KM12 cells after 48 hrs; conditions: KM12, 48 h; procedure, shortened: as §1
SW-620 = experiment: Growth inhibition of human SW620 cells after 48 hrs; conditions: SW-620, 48 h; procedure, shortened: as §2
SF-268 [3] = experiment: Growth inhibition of human SF268 cells after 48 hrs; conditions: SF-268, 48 h; procedure, shortened: as §1
SF-295 = experiment: Growth inhibition of human SF295 cells after 48 hrs; conditions: SF-295, 48 h; procedure, shortened: as §1
SF-539 = experiment: Growth inhibition of human SF539 cells after 48 hrs; conditions: SF-539, 48 h; procedure, shortened: as §1
SNB-19 = experiment: Growth inhibition of human SNB19 cells after 48 hrs; conditions: SNB-19, 48 h; procedure, shortened: as §2
SNB-75 = experiment: Growth inhibition of human SNB75 cells after 48 hrs; conditions: SNB-75, 48 h; procedure, shortened: as §2
U-251 = experiment: Growth inhibition of human U251 cells after 48 hrs; conditions: U-251, 48 h; procedure, shortened: as §2
LOX IMVI = experiment: Growth inhibition of human LOXIMVI cells after 48 hrs; procedure, shortened: as §1
Malme-3M = experiment: Growth inhibition of human MALME3M cells after 48 hrs; procedure, shortened: as §1
M14 = experiment: Growth inhibition of human M14 cells after 48 hrs; conditions: M14, 48 h; procedure, shortened: as §1
SK-MEL-2 = experiment: Growth inhibition of human SK-MEL2 cells after 48 hrs; conditions: SK-MEL-2, 48 h; procedure, shortened: as §1
SK-MEL-28 = experiment: Growth inhibition of human SK-MEL28 cells after 48 hrs; conditions: SK-MEL-28, 48 h; procedure, shortened: as §1
SK-MEL-5 = experiment: Growth inhibition of human SK-MEL5 cells after 48 hrs; conditions: SK-MEL-5, 48 h; procedure, shortened: as §1
UACC-257 = experiment: Growth inhibition of human UACC257 cells after 48 hrs; conditions: UACC-257, 48 h; procedure, shortened: as §2
UACC-62 = experiment: Growth inhibition of human UACC62 cells after 48 hrs; conditions: UACC-62, 48 h; procedure, shortened: as §2
IGROV-1 = experiment: Growth inhibition of human IGROV1 cells after 48 hrs; conditions: IGROV-1, 48 h; procedure, shortened: as §1
OVCAR-3 = experiment: Growth inhibition of human OVCAR-3 cells after 48 hrs; conditions: OVCAR-3, 48 h; procedure, shortened: as §1
OVCAR-4 = experiment: Growth inhibition of human OVCAR4 cells after 48 hrs; conditions: OVCAR-4, 48 h; procedure, shortened: as §1
OVCAR-5 = experiment: Growth inhibition of human OVCAR5 cells after 48 hrs; conditions: OVCAR-5, 48 h; procedure, shortened: as §1
OVCAR-8 = experiment: Growth inhibition of human OVCAR8 cells after 48 hrs; conditions: OVCAR-8, 48 h; procedure, shortened: as §1
SK-OV-3 = experiment: Growth inhibition of human SKOV3 cells after 48 hrs; conditions: SK-OV-3, 48 h; procedure, shortened: as §2
786-0 = experiment: Growth inhibition of human 786-0 cells after 48 hrs; conditions: 786-0, 48 h; procedure, shortened: as §1
A498 = experiment: Growth inhibition of human A498 cells after 48 hrs; conditions: A498, 48 h; procedure, shortened: as §1
ACHN = experiment: Growth inhibition of human ACHN cells after 48 hrs; procedure, shortened: as §1
CAKI-1 = experiment: Growth inhibition of human CAKI1 cells after 48 hrs; conditions: CAKI-1, 48 h; procedure, shortened: as §1
RXF 393 = experiment: Growth inhibition of human RXF393 cells after 48 hrs; conditions: RXF 393, 48 h; procedure, shortened: as §1
SN12C = experiment: Growth inhibition of human SN12C cells after 48 hrs; procedure, shortened: as §2
TK-10 = experiment: Growth inhibition of human TK10 cells after 48 hrs; conditions: TK-10, 48 h; procedure, shortened: as §2
UO-31 = experiment: Growth inhibition of human UO31 cells after 48 hrs; conditions: UO-31, 48 h; procedure, shortened: as §2
PC-3 = experiment: Growth inhibition of human PC3 cells after 48 hrs; conditions: PC-3, 48 h; procedure, shortened: as §1
DU-145 = experiment: Growth inhibition of human DU145 cells after 48 hrs; conditions: DU-145, 48 h; procedure, shortened: as §1
MCF7 [4] = experiment: Growth inhibition of human MCF7 cells after 48 hrs; conditions: MCF7, 48 h; procedure, shortened: as §1
NCI/ADR-RES = experiment: Growth inhibition of human NCI/ADR-RES cells after 48 hrs; procedure, shortened: as §1
MDA-MB-231 = experiment: Growth inhibition of human MDA-MB-231 cells after 48 hrs; conditions: MDA-MB-231, 48 h; procedure, shortened: as §1
MCF7 [5] = experiment: Antitumor activity against human MCF7 cells at 0.1 mM after 48 hrs
Procedure, shortened: (§3)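 Prescreen run under the NCI Developmental Therapeutic Program. Agents were tested at a single concentration of 10^-4 M against a three-line panel (MCF7, NCI-H460, SF-268).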

NCI-H460 [6] = experiment: Antitumor activity against human NCI-H460 cells at 0.1 mM after 48 hrs; procedure, shortened: as §3
SF-268 [7] = experiment: Antitumor activity against human SF268 cells at 0.1 mM after 48 hrs; procedure, shortened: as §3

Structure (SMILES): Cn1c2ccccc2c2c(=O)n(CCCC(=O)N(C(=O)NC3CCCCC3)C3CCCCC3)c3c(-c4ccccc4)nnn3c21
- GI50 (CCRF-CEM): > 100 µM
- GI50 (HL-60): > 100 µM
- GI50 (K562): > 100 µM
- GI50 (MOLT-4): > 100 µM
- GI50 [1]: > 100 µM
- GI50 (MDA-MB-435): > 100 µM
- GI50 (BT-549): 72.4 µM
- GI50 (T47D): 56.2 µM
- GI50 (RPMI-8226): > 100 µM
- GI50 (SR): > 100 µM
- GI50 (A549): > 100 µM
- GI50 (EKVX): > 100 µM
- GI50 (HOP-62): > 100 µM
- GI50 (HOP-92): > 100 µM
- GI50 (NCI-H226): > 100 µM
- GI50 (NCI-H23): > 100 µM
- GI50 (NCI-H322M): > 100 µM
- GI50 (NCI-H460 [2]): > 100 µM
- GI50 (NCI-H522): 69.2 µM
- GI50 (COLO 205): > 100 µM
- GI50 (HCC 2998): > 100 µM
- GI50 (HCT-116): 91.2 µM
- GI50 (HCT-15): > 100 µM
- GI50 (HT-29): > 100 µM
- GI50 (KM12): > 100 µM
- GI50 (SW-620): > 100 µM
- GI50 (SF-268 [3]): 97.7 µM
- GI50 (SF-295): 79.4 µM
- GI50 (SF-539): 38 µM
- GI50 (SNB-19): > 100 µM
- GI50 (SNB-75): 44.7 µM
- GI50 (U-251): > 100 µM
- GI50 (LOX IMVI): > 100 µM
- GI50 (Malme-3M): > 100 µM
- GI50 (M14): > 100 µM
- GI50 (SK-MEL-2): > 100 µM
- GI50 (SK-MEL-28): > 100 µM
- GI50 (SK-MEL-5): > 100 µM
- GI50 (UACC-257): > 100 µM
- GI50 (UACC-62): > 100 µM
- GI50 (IGROV-1): 15.5 µM
- GI50 (OVCAR-3): > 100 µM
- GI50 (OVCAR-4): 38 µM
- GI50 (OVCAR-5): > 100 µM
- GI50 (OVCAR-8): > 100 µM
- GI50 (SK-OV-3): > 100 µM
- GI50 (786-0): > 100 µM
- GI50 (A498): 66.1 µM
- GI50 (ACHN): > 100 µM
- GI50 (CAKI-1): > 100 µM
- GI50 (RXF 393): 63.1 µM
- GI50 (SN12C): > 100 µM
- GI50 (TK-10): > 100 µM
- GI50 (UO-31): > 100 µM
- GI50 (PC-3): > 100 µM
- GI50 (DU-145): > 100 µM
- GI50 (MCF7 [4]): 64.6 µM
- GI50 (NCI/ADR-RES): 95.5 µM
- GI50 (MDA-MB-231): 72.4 µM

Structure (SMILES): COC(=O)C(Cc1c[nH]cn1)NC(=O)CCCn1c(=O)c2c3ccccc3n(C)c2n2nnc(-c3ccccc3)c12 (configuration not stated)
- Activity (MCF7 [5]): 116%
- Activity (NCI-H460 [6]): 117%
- Activity (SF-268 [7]): 128%
